# Experiments:
# [1] = tested on: M2 and M4; details: cited from earlier work
# [2] = tested on: M1; details: cited from earlier work
# [3] = target: T1, rat M1 (Rattus norvegicus, UniProt P08482); test: Rat M1 functional assay in high expressing M1 cell line; assay type: cell-based; details: rat M1, up to 30 μM
# T1 sequence (P08482 1-460): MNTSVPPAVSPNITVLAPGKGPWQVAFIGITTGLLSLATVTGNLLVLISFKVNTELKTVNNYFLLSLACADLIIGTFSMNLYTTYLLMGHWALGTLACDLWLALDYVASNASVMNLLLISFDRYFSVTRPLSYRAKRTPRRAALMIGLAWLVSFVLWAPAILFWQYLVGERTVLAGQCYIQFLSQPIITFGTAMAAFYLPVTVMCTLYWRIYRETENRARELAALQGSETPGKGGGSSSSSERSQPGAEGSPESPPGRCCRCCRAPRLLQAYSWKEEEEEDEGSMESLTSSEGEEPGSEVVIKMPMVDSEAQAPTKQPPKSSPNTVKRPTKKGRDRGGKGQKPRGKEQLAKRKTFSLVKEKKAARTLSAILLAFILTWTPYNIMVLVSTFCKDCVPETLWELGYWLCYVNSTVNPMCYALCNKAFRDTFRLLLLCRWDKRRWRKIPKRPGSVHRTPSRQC
# Method in brief: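 Calcium mobilization in CHO cells expressing rat M1. Agonist mode adds no exogenous acetylcholine, and EC50 is derived from the response. PAM mode is run with a fixed EC20 concentration of acetylcholine. Values are means from three independent experiments, each performed in triplicate.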
# [4] = tested on: M1; assay type: cell-based; details: high expressing recombinant cell lines, species not stated
# [5] = tested on: human M2−5; test: PAM selectivity versus human M2-5; assay type: cell-based; details: read-out: EC50 vs human M2−5
# [6] = Fraction unbound in rat plasma; assay type: in vitro ADME
# [7] = Fraction unbound in human plasma; assay type: in vitro ADME
# [8] = Predicted hepatic clearance, rat; assay type: in vitro ADME
# [9] = Predicted hepatic clearance, human; assay type: in vitro ADME
# [10] = In vivo rat PK
# [11] = Solubility in SGF; assay type: physicochemical; details: pH 1.6
molecule,measurement,setting,value
"O=C1C(=O)N(Cc2ccc(Br)cc2)c2ccccc21 [compound 9, VU0119498]",activity at M2 and M4,[1],inactive
same,M1 agonist activity,[2]; HTS hit,virtually no detectable M1 agonist activity
VU6005877 [24c],agonist activity in high-expressing M1 cell line,[3],no agonist activity
same,M1 agonism,[4],devoid of M1 agonism
same,EC50,[5],> 30 µM
same,"fraction unbound in plasma, rat fu",[6],0.016
same,"fraction unbound in plasma, human fu",[7],0.01
same,"predicted hepatic clearance, rat CLhep",[8],31.7 mL/min/kg
same,"predicted hepatic clearance, human CLhep",[9],13.6 mL/min/kg
same,CLp,[10],7.3 mL/min/kg
VU0451725 [compound 10],solubility,[11],< 5 µg/mL
"COc1ccc(Cn2cc(C(=O)O)c(=O)c3ccccc32)cc1 [compound 1, BQCA]",mode of M1 pharmacology,[2],highly potent and robust M1 ago-PAM

# Reference: PMC6456254 (ACS chemical neuroscience, 2018)
